# Laboratory results from ChEMBL document CHEMBL1134450, “Solid-phase synthesis of a nonpeptide RGD mimetic library: new selective alphavbeta3 integrin antagonists” (J Med Chem, 2001).
# Where a SMILES comes first, the peptide text is derived from it. [ ]: non-standard residue; d: D form. NMeF = CN[C@@H](Cc1ccccc1)C(=O)O; azaGly = NNC(=O)O
# Assays:
# [1] = Partition coefficient (logP); format: physicochemical; settings: octanol/water
# [2] = target: Integrin alpha-IIb/beta-3 (Homo sapiens, UniProt P05106+P08514); test: Inhibitory activity against alpha IIb beta 3 integrin; format: protein-complex assay
# Chain of Integrin alpha-IIb/beta-3 (P05106 27-788 limits assumed): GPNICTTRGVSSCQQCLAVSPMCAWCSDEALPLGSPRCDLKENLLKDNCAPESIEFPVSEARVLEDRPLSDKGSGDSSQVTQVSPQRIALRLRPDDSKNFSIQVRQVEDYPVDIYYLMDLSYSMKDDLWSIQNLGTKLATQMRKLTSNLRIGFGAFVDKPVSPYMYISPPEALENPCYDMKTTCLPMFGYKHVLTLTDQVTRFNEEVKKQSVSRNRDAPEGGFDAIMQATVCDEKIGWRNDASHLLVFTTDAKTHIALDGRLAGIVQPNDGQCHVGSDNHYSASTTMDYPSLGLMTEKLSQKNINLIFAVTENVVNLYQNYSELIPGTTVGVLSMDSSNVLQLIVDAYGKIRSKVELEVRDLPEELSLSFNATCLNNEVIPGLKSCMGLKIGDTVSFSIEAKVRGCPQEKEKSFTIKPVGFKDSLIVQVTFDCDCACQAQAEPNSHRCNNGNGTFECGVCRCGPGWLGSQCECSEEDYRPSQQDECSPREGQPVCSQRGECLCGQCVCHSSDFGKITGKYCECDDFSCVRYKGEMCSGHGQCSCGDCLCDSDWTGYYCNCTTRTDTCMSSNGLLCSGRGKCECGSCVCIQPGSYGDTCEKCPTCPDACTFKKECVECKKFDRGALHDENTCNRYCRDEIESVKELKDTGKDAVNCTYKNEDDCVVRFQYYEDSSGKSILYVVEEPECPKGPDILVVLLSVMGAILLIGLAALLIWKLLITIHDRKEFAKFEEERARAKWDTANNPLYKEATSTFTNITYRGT
# Chain of Integrin alpha-IIb/beta-3 (P08514 32-887 limits assumed): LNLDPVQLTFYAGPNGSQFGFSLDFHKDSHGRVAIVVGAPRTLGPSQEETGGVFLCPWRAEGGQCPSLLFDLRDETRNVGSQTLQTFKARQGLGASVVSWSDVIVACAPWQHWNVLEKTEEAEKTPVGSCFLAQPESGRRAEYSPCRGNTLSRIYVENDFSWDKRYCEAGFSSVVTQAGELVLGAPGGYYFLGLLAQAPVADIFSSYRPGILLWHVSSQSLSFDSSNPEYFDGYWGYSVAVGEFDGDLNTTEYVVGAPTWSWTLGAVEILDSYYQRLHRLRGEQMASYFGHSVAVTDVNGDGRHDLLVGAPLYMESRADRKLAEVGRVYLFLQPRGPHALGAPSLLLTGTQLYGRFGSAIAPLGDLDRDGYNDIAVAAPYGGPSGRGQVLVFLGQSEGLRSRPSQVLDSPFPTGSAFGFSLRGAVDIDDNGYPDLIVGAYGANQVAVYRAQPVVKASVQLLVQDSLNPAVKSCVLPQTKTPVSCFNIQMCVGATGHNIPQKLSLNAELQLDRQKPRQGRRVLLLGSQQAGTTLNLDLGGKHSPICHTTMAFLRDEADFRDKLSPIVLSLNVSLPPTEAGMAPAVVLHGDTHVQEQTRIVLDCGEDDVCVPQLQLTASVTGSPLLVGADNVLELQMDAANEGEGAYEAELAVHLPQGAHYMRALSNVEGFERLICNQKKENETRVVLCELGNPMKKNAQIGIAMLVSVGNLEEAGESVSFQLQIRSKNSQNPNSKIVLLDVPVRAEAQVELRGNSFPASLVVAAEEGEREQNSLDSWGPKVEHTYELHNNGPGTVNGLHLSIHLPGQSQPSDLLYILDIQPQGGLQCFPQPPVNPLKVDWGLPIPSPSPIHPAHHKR
# Chain of Integrin alpha-IIb/beta-3 (P08514 891-1039 limits assumed): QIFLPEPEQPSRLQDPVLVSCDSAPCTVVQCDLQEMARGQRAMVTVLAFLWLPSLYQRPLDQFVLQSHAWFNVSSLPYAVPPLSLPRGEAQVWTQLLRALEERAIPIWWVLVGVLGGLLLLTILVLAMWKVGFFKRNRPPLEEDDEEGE
# Method in brief: (§1)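 Solid-phase competition binding. αvβ3 was recombinant, from baculovirus, purified on LM609 antibody column, paired with biotinylated human vitronectin. αIIbβ3 was paired with biotinylated human fibrinogen. Integrins coated at 1 µg/mL, blocked, then compounds serially diluted and co-incubated with ligand (1 µg/mL), 37 °C, 3 h. Read-out was alkaline-phosphatase anti-biotin.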
# Integrin alpha-V/beta-3 = Integrin alpha-V/beta-3 (Homo sapiens, UniProt P05106+P06756); test: Inhibitory activity against vitronectin receptor (alpha V beta 3); format: protein-complex assay; method in brief: as §1
# Chain of Integrin alpha-V/beta-3 (P05106 27-788 limits assumed): as the sequence (P05106 27-788 limits assumed) above
# Chain of Integrin alpha-V/beta-3 (P06756 31-889 limits assumed): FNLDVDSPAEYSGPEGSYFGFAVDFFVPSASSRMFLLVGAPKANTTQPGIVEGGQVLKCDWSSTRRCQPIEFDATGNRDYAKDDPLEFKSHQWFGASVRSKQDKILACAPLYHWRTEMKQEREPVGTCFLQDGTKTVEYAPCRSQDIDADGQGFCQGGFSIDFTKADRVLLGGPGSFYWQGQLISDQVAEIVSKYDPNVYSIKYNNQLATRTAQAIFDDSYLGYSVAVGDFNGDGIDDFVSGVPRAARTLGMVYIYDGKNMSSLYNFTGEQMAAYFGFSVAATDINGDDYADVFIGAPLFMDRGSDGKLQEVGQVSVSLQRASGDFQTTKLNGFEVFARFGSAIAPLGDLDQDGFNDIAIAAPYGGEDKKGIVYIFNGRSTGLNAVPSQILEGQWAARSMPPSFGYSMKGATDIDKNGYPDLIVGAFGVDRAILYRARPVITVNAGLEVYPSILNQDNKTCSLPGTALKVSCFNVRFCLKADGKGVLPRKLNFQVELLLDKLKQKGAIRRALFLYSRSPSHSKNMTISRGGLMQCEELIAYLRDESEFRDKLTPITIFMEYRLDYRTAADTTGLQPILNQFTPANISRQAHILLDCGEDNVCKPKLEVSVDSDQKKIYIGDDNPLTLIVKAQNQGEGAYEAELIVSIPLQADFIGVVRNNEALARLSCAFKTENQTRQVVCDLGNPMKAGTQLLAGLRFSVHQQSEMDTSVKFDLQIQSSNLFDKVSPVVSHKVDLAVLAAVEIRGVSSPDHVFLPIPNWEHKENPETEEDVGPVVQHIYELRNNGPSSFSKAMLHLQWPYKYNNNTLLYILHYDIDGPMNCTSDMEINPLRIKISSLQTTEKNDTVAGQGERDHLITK
# Chain of Integrin alpha-V/beta-3 (P06756 891-1048 limits assumed): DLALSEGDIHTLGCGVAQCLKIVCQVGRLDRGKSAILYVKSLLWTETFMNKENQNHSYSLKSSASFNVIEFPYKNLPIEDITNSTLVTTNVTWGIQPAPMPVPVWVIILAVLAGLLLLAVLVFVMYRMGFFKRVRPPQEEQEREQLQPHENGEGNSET
# [3] = target: Integrin alpha-V/beta-3 and alpha-IIb/beta 3 (Homo sapiens) (UniProt P05106+P06756+P08514); test: Selectivity designates the quotient of affinities to integrins alpha v beta-3 and alpha IIb beta3; format: protein assay
# Method in brief: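 Quotient of IC50 values from the immobilized-integrin competition assays: αvβ3 against biotinylated vitronectin and αIIbβ3 against biotinylated fibrinogen. Ligand at 1 µg/mL, 37 °C, 3 h, anti-biotin alkaline-phosphatase detection. IC50 came from sigmoid fits of triplicates.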
SMILES,logP [1],IC50 [2] [nM],IC50 (Integrin alpha-V/beta-3) [nM],Selectivity [3]
Cc1ccnc(NCCCCC(=O)NNC(=O)NC(CC(=O)O)c2ccc(F)cc2)c1 (stereo unspecified),1.8,> 10000,48,
Cc1ccnc(NCCCCC(=O)NNC(=O)CC(CC(=O)O)c2ccc(-c3ccccc3)cc2)c1 (stereo unspecified),,,3,1000
COc1ccc(C(CC(=O)O)NC(=O)NNC(=O)CCCCNc2cc(C)ccn2)cc1 (stereo unspecified),1.52,> 10000,42,
CC(N)=Nc1cccc(C(=O)NNC(=O)CC(CC(=O)O)c2ccc(Br)cc2)c1 (stereo unspecified),2.27,> 1000,40,
Cc1ccnc(NCCCCC(=O)NNC(=O)NC(CC(=O)O)c2cccc3ccccc23)c1 (stereo unspecified),2.64,,140,
Cc1ccnc(NCCCCC(=O)NNC(=O)CC(CC(=O)O)c2ccc(Cl)cc2)c1 (stereo unspecified),2.63,,15,
CC(=N)Nc1cccc(C(=O)NNC(=O)CC(CC(=O)O)c2ccc(Cl)cc2)c1 (stereo unspecified),2,8000,160,
N=C(N)Nc1cccc(C(=O)NNC(=O)NC(CC(=O)O)C(N)=O)c1 (stereo unspecified),,,,> 70
N=C(N)NCCCCC(=O)NNC(=O)NC(CC(=O)O)c1ccccc1 (stereo unspecified),-0.26,1000,40,
NC(N)=Nc1cccc(C(=O)NNC(=O)NC(CC(=O)O)c2cc(Cl)cc(Cl)c2)c1 (stereo unspecified),1.82,> 1000,1,
N=C(N)Nc1cccc(C(=O)NNC(=O)CC(CC(=O)O)c2ccc(Cl)cc2)c1 (stereo unspecified),1.68,> 1000,2,
COc1ccc(C(CC(=O)O)NC(=O)NNC(=O)c2cccc(N=C(N)N)c2)cc1 (stereo unspecified),0.58,> 1000,0.9,
N=C(N)Nc1cccc(C(=O)NNC(=O)NC(CC(=O)O)c2ccc(Cl)cc2)c1 (stereo unspecified),1.26,5500,0.1,
N=C(N)Nc1cccc(C(=O)NNC(=O)NC(CC(=O)O)c2ccc(OC(F)(F)F)cc2)c1 (stereo unspecified),2.23,> 1000,3,
Cc1ccnc(NCCCCC(=O)NNC(=O)CC(CC(=O)O)c2ccc(F)cc2)c1 (stereo unspecified),2.23,,35,
Cc1ccnc(NCCCCC(=O)NNC(=O)CC(CC(=O)O)c2cc(Cl)cc(Cl)c2)c1 (stereo unspecified),3.19,> 10000,9,
COc1ccc(C(CC(=O)O)CC(=O)NNC(=O)c2cccc(NC(=N)N)c2)cc1 (stereo unspecified),1,> 1000,1,
Cc1ccnc(NCCCCC(=O)NNC(=O)NC(CC(=O)O)c2cc(Cl)cc(Cl)c2)c1 (stereo unspecified),2.76,> 10000,80,
N=C(N)Nc1cccc(C(=O)NNC(=O)NC(CC(=O)O)c2ccc(Br)cc2)c1 (stereo unspecified),1.53,> 1000,1,
Cc1ccnc(NCCCCC(=O)NNC(=O)CC(CC(=O)O)c2ccc(Br)cc2)c1 (stereo unspecified),2.9,9000,6,
CC(C)[C@@H]1NC(=O)[C@H](CCCN=C(N)N)NC(=O)CNC(=O)[C@H](CC(=O)O)NC(=O)[C@H](Cc2ccccc2)NC1=O (cyclo(DGRVF)),,,,415
CC(C)[C@@H]1NC(=O)[C@H](CCCN=C(N)N)NC(=O)CNC(=O)[C@H](CC(=O)O)NC(=O)[C@H](Cc2ccccc2)N(C)C1=O (cyclo(DGRV[NMeF])),,,,1460
Cc1ccnc(NCCCCC(=O)NNC(=O)NC(CC(=O)O)c2ccc(Br)cc2)c1 (stereo unspecified),2.47,,7,

# The next lines start with the values.
logP [1],IC50 [2] [nM],IC50 (Integrin alpha-V/beta-3) [nM],Selectivity [3],SMILES
2.24,1000,2,,N=C(N)Nc1cccc(C(=O)NNC(=O)CC(CC(=O)O)c2cc(Cl)cc(Cl)c2)c1 (stereo unspecified)
1.64,> 10000,37,,Cc1ccnc(NCCCCC(=O)NNC(=O)NC(CC(=O)O)c2ccccc2)c1 (stereo unspecified)
2.07,> 10000,7,,Cc1ccnc(NCCCCC(=O)NNC(=O)CC(CC(=O)O)c2ccccc2)c1 (stereo unspecified)
,,,270,CC(C)[C@@H]1NC(=O)[C@H](CCCN=C(N)N)NC(=O)NNC(=O)[C@H](CC(=O)O)NC(=O)[C@H](Cc2ccccc2)N(C)C1=O (cyclo(D[azaGly]RV[NMeF]))
1.7,> 10000,27,,NC(N)=Nc1cccc(C(=O)NNC(=O)NC(CC(=O)O)c2cccc3ccccc23)c1 (stereo unspecified)
0.86,1000,6,,NC(N)=Nc1cccc(C(=O)NNC(=O)NC(CC(=O)O)c2ccc(F)cc2)c1 (stereo unspecified)
3.17,,130,,Cc1ccnc(NCCCCC(=O)NNC(=O)NC(CC(=O)O)c2ccc(OC(F)(F)F)cc2)c1 (stereo unspecified)
1.94,> 10000,22,,COc1ccc(C(CC(=O)O)CC(=O)NNC(=O)CCCCNc2cc(C)ccn2)cc1 (stereo unspecified)
0.7,8500,0.8,,N=C(N)Nc1cccc(C(=O)NNC(=O)NC(CC(=O)O)c2ccccc2)c1 (stereo unspecified)
2.2,7000,0.3,,Cc1ccnc(NCCCCC(=O)NNC(=O)NC(CC(=O)O)c2ccc(Cl)cc2)c1 (stereo unspecified)
1.28,> 1000,4,,N=C(N)Nc1cccc(C(=O)NNC(=O)CC(CC(=O)O)c2ccc(F)cc2)c1 (stereo unspecified)
2.55,,6,,CC(=N)Nc1cccc(C(=O)NNC(=O)CC(CC(=O)O)c2cc(Cl)cc(Cl)c2)c1 (stereo unspecified)
1.44,> 10000,23,,CC(=N)Nc1cccc(C(=O)NNC(=O)CC(CC(=O)O)c2ccccc2)c1 (stereo unspecified)
,> 10000,1000,8,NCCCC[C@H](NC(=O)[C@@H]1CCCN1C(=O)[C@H](CO)NC(=O)[C@H](CC(=O)O)NC(=O)CNC(=O)[C@H](CCCN=C(N)N)NC(=O)CN)C(=O)O
1.13,> 10000,15,,N=C(N)Nc1cccc(C(=O)NNC(=O)CC(CC(=O)O)c2ccccc2)c1 (stereo unspecified)
1.31,> 1000,37,,COc1ccc(C(CC(=O)O)CC(=O)NNC(=O)c2cccc(N=C(C)N)c2)cc1 (stereo unspecified)
-0.07,,1400,,Cc1ccnc(NCCCCC(=O)NNC(=O)NCCC(=O)O)c1
-2.42,> 10000,150,,NC(=O)C(CC(=O)O)NC(=O)NNC(=O)c1cccc(N=C(N)N)c1 (stereo unspecified)
3.11,> 1000,26,,CC(=N)Nc1cccc(C(=O)NNC(=O)CC(CC(=O)O)c2ccc(-c3ccccc3)cc2)c1 (stereo unspecified)
3.54,,210,,O=C(O)CC(CC(=O)NNC(=O)c1cccc(Nc2ccccn2)c1)c1cc(Cl)cc(Cl)c1 (stereo unspecified)
1.6,> 1000,160,,CC(=N)Nc1cccc(C(=O)NNC(=O)CC(CC(=O)O)c2ccc(F)cc2)c1 (stereo unspecified)
1.95,> 1000,2,,N=C(N)Nc1cccc(C(=O)NNC(=O)CC(CC(=O)O)c2ccc(Br)cc2)c1 (stereo unspecified)
2.8,1000,0.7,,N=C(N)Nc1cccc(C(=O)NNC(=O)CC(CC(=O)O)c2ccc(-c3ccccc3)cc2)c1 (stereo unspecified)
